Measurements collected from several papers.
Protocols differ between the studies behind these lines.
Target: Tyrosine-protein kinase SYK (SYK, Homo sapiens, UniProt P43405)

| SMILES | read-out | technique | tested at | remaining binding [%] |
| --- | --- | --- | --- | --- |
| CC1CCCN1c1nccc(-c2cnn3ncccc23)n1 (centres unmarked) | binding |  | 1 µM | 100 |
| Cc1cc(-n2nc(Cc3cc(F)cc(C(F)(F)F)c3)nc2C)ccc1C(N)=O | cell-free assay | competition with immobilised ligand | 1 µM | 87 |
| CCN1CCN(Cc2ccc(C(=O)Nc3ccc(C)c(Oc4ccc5c(c4)CC(=O)N5)c3)cc2C(F)(F)F)CC1 | binding | competition with immobilised ligand | 1 µM | 100 |
| O=C(Nc1c[nH]nc1C(=O)NC1CCNCC1)c1cc(F)cc(F)c1 | binding | competition with immobilised ligand | 1 µM | 100 |
| O=C(c1ccc(Nc2ncc(Cl)c(-c3cc4ccccc4s3)n2)cc1)N1CCC(N2CCCC2)CC1 | binding | competition with immobilised ligand | 1 µM | 8.6 |
| CN(C)c1ncc(F)c(-c2cnn3ncccc23)n1 | binding |  | 1 µM | 76 |
| O=C(c1ccc(Nc2ncc(Cl)c(-c3ccc(Cl)s3)n2)cc1)N1CCC(N2CCCC2)CC1 | binding | competition with immobilised ligand | 1 µM | 43 |
| CN(C)c1ncnc(-c2ccc3nc(Nc4cc(CN5CCN(C(=O)CC(F)(F)F)CC5)ccn4)[nH]c3c2)c1Cl | cell-free assay | competition with immobilised ligand | 1 µM | 96 |
| O=C(c1ccc(Nc2nccc(-c3cc4ccccc4s3)n2)cc1)N1CCC(N2CCCC2)CC1 | binding | competition with immobilised ligand | 1 µM | 31 |
| CN(c1nccc(-c2cnn3ncccc23)n1)C1CC1 | binding |  | 1 µM | 100 |
| N#CC1(c2ccccn2)CCN(Cc2cc(C(=O)N3CCCC3)c(=O)n3ccccc23)CC1 | cell-free assay | competition with immobilised ligand | 1 µM | 92 |
| COc1cnc(Nc2cccc(S(N)(=O)=O)c2)nc1N1CCN(c2ccccc2)CC1 | binding | competition with immobilised ligand | 1 µM | 86 |
| FC(F)(F)Oc1cccc(-c2cnc3ccc(-c4ccncc4)nn23)c1 | binding | competition with immobilised ligand | 5 µM | 64 |
| N[C@H]1CCN(c2nccc(-c3cnn4ncccc34)n2)C1 | binding |  | 1 µM | 81 |
| CCC(=O)N[C@H]1CC[C@@H](C(=O)N(C)c2ccc(-c3nc4ccccc4o3)cc2)C1 | cell-free assay | competition with immobilised ligand | 1 µM | 100 |
| Cc1cnn2ncc(-c3ccnc(N(C)C)n3)c2c1 | binding |  | 1 µM | 100 |
| CO[C@H]1CC[C@H](CNc2ccc(S(=O)(=O)NC(=O)c3ccc(N4CCN(CC5=C(c6ccc(Cl)cc6)CC(C)(C)CC5)CC4)cc3Oc3cnc4[nH]ccc4c3)cc2[N+](=O)[O-])CC1 | cell-free assay | competition with immobilised ligand | 1 µM | 62 |
| Nc1ncc2c(n1)-c1c([nH]c3ccc(C#CC4CC4)cc13)CCCC2 | binding | competition with immobilised ligand | 1 µM | 100 |
| C[C@H]1CCN(c2nccc(-c3cnn4ncccc34)n2)C1 | binding |  | 1 µM | 82 |
| CSc1cccnc1N1CCN(Cc2nc3ccccc3[nH]2)CC1 | cell-free assay | competition with immobilised ligand | 1 µM | 100 |
